# Results reported in ChEMBL document CHEMBL3875209, “Synthesis and biological evaluation of cis-restricted triazole/tetrazole mimics of combretastatin-benzothiazole hybrids as tubulin polymerization inhibitors and apoptosis inducers” (Bioorg Med Chem, 2017).
# Assay: Antiproliferative activity against human DU145 cells after 48 hrs by MTT assay
# Type: functional, cell-based
# Details: DU-145, 48 h
# Procedure, shortened: (§1)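 MTT assay. Cells seeded in DMEM with 10% FBS and left 24 h at 37 °C in CO2 before compound treatment for 48 h. MTT (5 mg/mL stock) added for 4 h, formazan dissolved in DMSO, absorbance read at 570 nm. IC50 taken as the mean of three independent experiments.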
row,Structure (SMILES),IC50 [µM]
1,COc1cc(OC)c2sc(-c3ccc(-n4cnnc4-c4cc(OC)c(OC)c(OC)c4)cc3)nc2c1,11.8
2,COc1ccc2nc(-c3ccc(-n4nnnc4-c4cc(OC)c(OC)c(OC)c4)c(OC)c3)sc2c1,5.67
3,COc1cc(-c2nnnn2-c2ccc(-c3nc4cc(OC)c(OC)c(OC)c4s3)cc2)cc(OC)c1OC,7.24
4,COc1cc(-c2nnnn2-c2ccc(-c3nc4cc(OC)c(OC)c(OC)c4s3)cc2C)cc(OC)c1OC,14.8
5,COc1ccc2nc(-c3ccc(-n4cc(-c5cc(OC)c(OC)c(OC)c5)nn4)c(OC)c3)sc2c1,18.6
6,COc1cc(-c2cn(-c3ccc(-c4nc5cc(OC)c(OC)c(OC)c5s4)cc3)nn2)cc(OC)c1OC,14.8
7,COc1ccc2nc(-c3ccc(-n4nnnc4-c4cc(OC)c(OC)c(OC)c4)c(C)c3)sc2c1,15.9
8,COc1cc(-c2nnnn2-c2ccc(-c3nc4ccc(F)cc4s3)cc2C)cc(OC)c1OC,1.14
9,COc1cc(-c2cn(-c3ccc(-c4nc5ccc(F)cc5s4)cc3C)nn2)cc(OC)c1OC,7.33
10,COc1cc(OC)c2sc(-c3ccc(-n4nnnc4-c4cc(OC)c(OC)c(OC)c4)cc3)nc2c1,19.9
11,COc1cc(OC)c2sc(-c3ccc(-n4nnnc4-c4cc(OC)c(OC)c(OC)c4)c(OC)c3)nc2c1,13.5
12,COc1cc(-c2nncn2-c2ccc(-c3nc4cc(OC)c(OC)c(OC)c4s3)cc2)cc(OC)c1OC,0.46
13,COc1cc(-c2nc3cc(OC)c(OC)c(OC)c3s2)ccc1-n1cnnc1-c1cc(OC)c(OC)c(OC)c1,11.5
14,COc1ccc2nc(-c3ccc(-n4cnnc4-c4cc(OC)c(OC)c(OC)c4)c(OC)c3)sc2c1,11.6
15,COc1ccc2nc(-c3ccc(-n4cc(-c5cc(OC)c(OC)c(OC)c5)nn4)cc3)sc2c1,12.3
16,COc1cc(OC)c2sc(-c3ccc(-n4cnnc4-c4cc(OC)c(OC)c(OC)c4)c(C)c3)nc2c1,1.04
17,COc1cc(OC)c2sc(-c3ccc(-n4cc(-c5cc(OC)c(OC)c(OC)c5)nn4)c(OC)c3)nc2c1,0.41

# Assay: Antiproliferative activity against human HeLa cells after 48 hrs by MTT assay
# Type: functional, cell-based
# Details: not given
# Procedure, shortened: as §1
row,Structure (SMILES),IC50 [µM]
1,COc1cc(OC)c2sc(-c3ccc(-n4cnnc4-c4cc(OC)c(OC)c(OC)c4)cc3)nc2c1,4.13
2,COc1ccc2nc(-c3ccc(-n4nnnc4-c4cc(OC)c(OC)c(OC)c4)c(OC)c3)sc2c1,4.56
3,COc1cc(-c2nnnn2-c2ccc(-c3nc4cc(OC)c(OC)c(OC)c4s3)cc2)cc(OC)c1OC,6.16
4,COc1cc(-c2nnnn2-c2ccc(-c3nc4cc(OC)c(OC)c(OC)c4s3)cc2C)cc(OC)c1OC,9.81
5,COc1ccc2nc(-c3ccc(-n4cc(-c5cc(OC)c(OC)c(OC)c5)nn4)c(OC)c3)sc2c1,11.1
6,COc1cc(-c2cn(-c3ccc(-c4nc5cc(OC)c(OC)c(OC)c5s4)cc3)nn2)cc(OC)c1OC,11.5
7,COc1ccc2nc(-c3ccc(-n4nnnc4-c4cc(OC)c(OC)c(OC)c4)c(C)c3)sc2c1,11
8,COc1cc(-c2nnnn2-c2ccc(-c3nc4ccc(F)cc4s3)cc2C)cc(OC)c1OC,0.97
9,COc1cc(-c2cn(-c3ccc(-c4nc5ccc(F)cc5s4)cc3C)nn2)cc(OC)c1OC,6.76
10,COc1cc(OC)c2sc(-c3ccc(-n4nnnc4-c4cc(OC)c(OC)c(OC)c4)cc3)nc2c1,10.2
11,COc1cc(OC)c2sc(-c3ccc(-n4nnnc4-c4cc(OC)c(OC)c(OC)c4)c(OC)c3)nc2c1,11.7
12,COc1cc(-c2nncn2-c2ccc(-c3nc4cc(OC)c(OC)c(OC)c4s3)cc2)cc(OC)c1OC,0.21
13,COc1cc(-c2nc3cc(OC)c(OC)c(OC)c3s2)ccc1-n1cnnc1-c1cc(OC)c(OC)c(OC)c1,5.51
14,COc1ccc2nc(-c3ccc(-n4cnnc4-c4cc(OC)c(OC)c(OC)c4)c(OC)c3)sc2c1,8.76
15,COc1ccc2nc(-c3ccc(-n4cc(-c5cc(OC)c(OC)c(OC)c5)nn4)cc3)sc2c1,11.5
16,COc1cc(OC)c2sc(-c3ccc(-n4cnnc4-c4cc(OC)c(OC)c(OC)c4)c(C)c3)nc2c1,0.93
17,COc1cc(OC)c2sc(-c3ccc(-n4cc(-c5cc(OC)c(OC)c(OC)c5)nn4)c(OC)c3)nc2c1,0.37

# Assay: Antiproliferative activity against human A549 cells after 48 hrs by MTT assay
# Type: functional, cell-based
# Details: A549, 48 h
# Procedure, shortened: as §1
row,Structure (SMILES),IC50 [µM]
1,COc1cc(OC)c2sc(-c3ccc(-n4cnnc4-c4cc(OC)c(OC)c(OC)c4)cc3)nc2c1,5.04
2,COc1ccc2nc(-c3ccc(-n4nnnc4-c4cc(OC)c(OC)c(OC)c4)c(OC)c3)sc2c1,2.25
3,COc1cc(-c2nnnn2-c2ccc(-c3nc4cc(OC)c(OC)c(OC)c4s3)cc2)cc(OC)c1OC,3.54
4,COc1cc(-c2nnnn2-c2ccc(-c3nc4cc(OC)c(OC)c(OC)c4s3)cc2C)cc(OC)c1OC,7.41
5,COc1ccc2nc(-c3ccc(-n4cc(-c5cc(OC)c(OC)c(OC)c5)nn4)c(OC)c3)sc2c1,10.7
6,COc1cc(-c2cn(-c3ccc(-c4nc5cc(OC)c(OC)c(OC)c5s4)cc3)nn2)cc(OC)c1OC,8.54
7,COc1ccc2nc(-c3ccc(-n4nnnc4-c4cc(OC)c(OC)c(OC)c4)c(C)c3)sc2c1,4.78
8,COc1cc(-c2nnnn2-c2ccc(-c3nc4ccc(F)cc4s3)cc2C)cc(OC)c1OC,0.24
9,COc1cc(-c2cn(-c3ccc(-c4nc5ccc(F)cc5s4)cc3C)nn2)cc(OC)c1OC,3.38
10,COc1cc(OC)c2sc(-c3ccc(-n4nnnc4-c4cc(OC)c(OC)c(OC)c4)cc3)nc2c1,7.24
11,COc1cc(OC)c2sc(-c3ccc(-n4nnnc4-c4cc(OC)c(OC)c(OC)c4)c(OC)c3)nc2c1,9.24
12,COc1cc(-c2nncn2-c2ccc(-c3nc4cc(OC)c(OC)c(OC)c4s3)cc2)cc(OC)c1OC,0.091
13,COc1cc(-c2nc3cc(OC)c(OC)c(OC)c3s2)ccc1-n1cnnc1-c1cc(OC)c(OC)c(OC)c1,3.46
14,COc1ccc2nc(-c3ccc(-n4cnnc4-c4cc(OC)c(OC)c(OC)c4)c(OC)c3)sc2c1,9.06
15,COc1ccc2nc(-c3ccc(-n4cc(-c5cc(OC)c(OC)c(OC)c5)nn4)cc3)sc2c1,6.3
16,COc1cc(OC)c2sc(-c3ccc(-n4cnnc4-c4cc(OC)c(OC)c(OC)c4)c(C)c3)nc2c1,0.26
17,COc1cc(OC)c2sc(-c3ccc(-n4cc(-c5cc(OC)c(OC)c(OC)c5)nn4)c(OC)c3)nc2c1,0.24

# Assay: Antiproliferative activity against human HepG2 cells after 48 hrs by MTT assay
# Type: functional, cell-based
# Details: HepG2, 48 h
# Procedure, shortened: as §1
row,Structure (SMILES),IC50 [µM]
1,COc1cc(OC)c2sc(-c3ccc(-n4cnnc4-c4cc(OC)c(OC)c(OC)c4)cc3)nc2c1,9.65
2,COc1ccc2nc(-c3ccc(-n4nnnc4-c4cc(OC)c(OC)c(OC)c4)c(OC)c3)sc2c1,1.67
3,COc1cc(-c2nnnn2-c2ccc(-c3nc4cc(OC)c(OC)c(OC)c4s3)cc2)cc(OC)c1OC,8.51
4,COc1cc(-c2nnnn2-c2ccc(-c3nc4cc(OC)c(OC)c(OC)c4s3)cc2C)cc(OC)c1OC,23.4
5,COc1ccc2nc(-c3ccc(-n4cc(-c5cc(OC)c(OC)c(OC)c5)nn4)c(OC)c3)sc2c1,16.4
6,COc1cc(-c2cn(-c3ccc(-c4nc5cc(OC)c(OC)c(OC)c5s4)cc3)nn2)cc(OC)c1OC,15.5
7,COc1ccc2nc(-c3ccc(-n4nnnc4-c4cc(OC)c(OC)c(OC)c4)c(C)c3)sc2c1,10.5
8,COc1cc(-c2nnnn2-c2ccc(-c3nc4ccc(F)cc4s3)cc2C)cc(OC)c1OC,1.69
9,COc1cc(-c2cn(-c3ccc(-c4nc5ccc(F)cc5s4)cc3C)nn2)cc(OC)c1OC,8.05
10,COc1cc(OC)c2sc(-c3ccc(-n4nnnc4-c4cc(OC)c(OC)c(OC)c4)cc3)nc2c1,22.4
11,COc1cc(OC)c2sc(-c3ccc(-n4nnnc4-c4cc(OC)c(OC)c(OC)c4)c(OC)c3)nc2c1,17
12,COc1cc(-c2nncn2-c2ccc(-c3nc4cc(OC)c(OC)c(OC)c4s3)cc2)cc(OC)c1OC,1.27
13,COc1cc(-c2nc3cc(OC)c(OC)c(OC)c3s2)ccc1-n1cnnc1-c1cc(OC)c(OC)c(OC)c1,7.41
14,COc1ccc2nc(-c3ccc(-n4cnnc4-c4cc(OC)c(OC)c(OC)c4)c(OC)c3)sc2c1,9.05
15,COc1ccc2nc(-c3ccc(-n4cc(-c5cc(OC)c(OC)c(OC)c5)nn4)cc3)sc2c1,12.4
16,COc1cc(OC)c2sc(-c3ccc(-n4cnnc4-c4cc(OC)c(OC)c(OC)c4)c(C)c3)nc2c1,2.54
17,COc1cc(OC)c2sc(-c3ccc(-n4cc(-c5cc(OC)c(OC)c(OC)c5)nn4)c(OC)c3)nc2c1,1.47

# Assay: Antiproliferative activity against human MCF7 cells after 48 hrs by MTT assay
# Type: functional, cell-based
# Details: MCF7, 48 h
# Procedure, shortened: as §1
row,Structure (SMILES),IC50 [µM]
1,COc1cc(OC)c2sc(-c3ccc(-n4cnnc4-c4cc(OC)c(OC)c(OC)c4)cc3)nc2c1,8.21
2,COc1ccc2nc(-c3ccc(-n4nnnc4-c4cc(OC)c(OC)c(OC)c4)c(OC)c3)sc2c1,3.45
3,COc1cc(-c2nnnn2-c2ccc(-c3nc4cc(OC)c(OC)c(OC)c4s3)cc2)cc(OC)c1OC,8.68
4,COc1cc(-c2nnnn2-c2ccc(-c3nc4cc(OC)c(OC)c(OC)c4s3)cc2C)cc(OC)c1OC,17.5
5,COc1ccc2nc(-c3ccc(-n4cc(-c5cc(OC)c(OC)c(OC)c5)nn4)c(OC)c3)sc2c1,15.5
6,COc1cc(-c2cn(-c3ccc(-c4nc5cc(OC)c(OC)c(OC)c5s4)cc3)nn2)cc(OC)c1OC,9.12
7,COc1ccc2nc(-c3ccc(-n4nnnc4-c4cc(OC)c(OC)c(OC)c4)c(C)c3)sc2c1,12.6
8,COc1cc(-c2nnnn2-c2ccc(-c3nc4ccc(F)cc4s3)cc2C)cc(OC)c1OC,3.23
9,COc1cc(-c2cn(-c3ccc(-c4nc5ccc(F)cc5s4)cc3C)nn2)cc(OC)c1OC,10.8
10,COc1cc(OC)c2sc(-c3ccc(-n4nnnc4-c4cc(OC)c(OC)c(OC)c4)cc3)nc2c1,31.6
11,COc1cc(OC)c2sc(-c3ccc(-n4nnnc4-c4cc(OC)c(OC)c(OC)c4)c(OC)c3)nc2c1,24.7
12,COc1cc(-c2nncn2-c2ccc(-c3nc4cc(OC)c(OC)c(OC)c4s3)cc2)cc(OC)c1OC,3.15
13,COc1cc(-c2nc3cc(OC)c(OC)c(OC)c3s2)ccc1-n1cnnc1-c1cc(OC)c(OC)c(OC)c1,10.5
14,COc1ccc2nc(-c3ccc(-n4cnnc4-c4cc(OC)c(OC)c(OC)c4)c(OC)c3)sc2c1,14.7
15,COc1ccc2nc(-c3ccc(-n4cc(-c5cc(OC)c(OC)c(OC)c5)nn4)cc3)sc2c1,22.9
16,COc1cc(OC)c2sc(-c3ccc(-n4cnnc4-c4cc(OC)c(OC)c(OC)c4)c(C)c3)nc2c1,5.35
17,COc1cc(OC)c2sc(-c3ccc(-n4cc(-c5cc(OC)c(OC)c(OC)c5)nn4)c(OC)c3)nc2c1,4.36
